As usually defined, the pA2 is a measure of antagonist potency on a negative log scale.

Square brackets hold non-standard residues; d marks the D form. Peptide text beside a SMILES is read from it. Sar = CNCC(=O)O

Results on 8 compounds are retold here after ChEMBL document CHEMBL3244222, “Synthesis of angiotensin II antagonists containing sarcosine in position 7” (J Med Chem, 1979).

The test system of experiment [1] is Rattus norvegicus. In words: Pressor activity in anesthetized vagotomized-ganglionic blocked rat model administered as bolus injection relative to [Ile5]angiotensin 2. Format: functional. The method, boiled down:
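Anesthetized, vagotomized rats. Ganglion block with mecamylamine hydrochloride, 0.3 mg/100 g subcutaneous in 10% polyvinylpyrrolidone. Analogues given as bolus injections in a 2+2 assay against angiotensin II standard (MRC Research Standard A, 70/302). Mean ± SEM, with the number of experiments given.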

Experiment [2] deals with T1, Angiotensin II receptor (Rattus norvegicus, UniProt P29089+P25095+P35351).
T1 sequence (P29089 whole entry): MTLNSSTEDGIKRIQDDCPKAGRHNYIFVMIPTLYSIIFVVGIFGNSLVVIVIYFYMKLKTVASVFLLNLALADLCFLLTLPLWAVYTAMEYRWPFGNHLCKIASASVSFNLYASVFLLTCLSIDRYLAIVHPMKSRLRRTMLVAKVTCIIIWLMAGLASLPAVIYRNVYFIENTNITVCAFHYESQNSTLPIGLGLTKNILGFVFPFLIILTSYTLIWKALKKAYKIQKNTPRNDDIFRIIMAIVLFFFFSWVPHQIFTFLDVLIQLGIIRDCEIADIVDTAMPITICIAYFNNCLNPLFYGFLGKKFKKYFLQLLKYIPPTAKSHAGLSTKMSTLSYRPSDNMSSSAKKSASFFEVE
T1 sequence (P25095 whole entry): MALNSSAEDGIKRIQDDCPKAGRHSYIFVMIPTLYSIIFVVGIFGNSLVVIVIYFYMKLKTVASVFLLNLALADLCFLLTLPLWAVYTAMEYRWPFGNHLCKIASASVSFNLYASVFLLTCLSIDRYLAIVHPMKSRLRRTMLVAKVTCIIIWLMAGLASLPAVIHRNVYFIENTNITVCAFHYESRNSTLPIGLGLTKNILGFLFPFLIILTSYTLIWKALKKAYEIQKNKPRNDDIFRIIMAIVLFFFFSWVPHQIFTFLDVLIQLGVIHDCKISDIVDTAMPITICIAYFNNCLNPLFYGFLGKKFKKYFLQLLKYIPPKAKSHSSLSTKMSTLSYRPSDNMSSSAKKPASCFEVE
T1 sequence (P35351 whole entry): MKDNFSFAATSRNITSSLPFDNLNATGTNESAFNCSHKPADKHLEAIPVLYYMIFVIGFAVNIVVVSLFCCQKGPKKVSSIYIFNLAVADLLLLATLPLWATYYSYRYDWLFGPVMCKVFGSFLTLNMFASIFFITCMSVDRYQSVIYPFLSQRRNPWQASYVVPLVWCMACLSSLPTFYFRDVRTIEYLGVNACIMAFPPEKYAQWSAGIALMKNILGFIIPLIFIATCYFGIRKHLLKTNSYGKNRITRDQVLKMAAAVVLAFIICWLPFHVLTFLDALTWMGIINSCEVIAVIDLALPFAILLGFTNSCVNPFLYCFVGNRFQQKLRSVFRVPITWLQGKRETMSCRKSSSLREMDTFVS
Briefly: Antagonist activity at angiotensin 2 receptor in Sprague-Dawley rat uterus assessed as reduction of angiotensin 2-induced response pretreated for 2 mins followed by angiotensin 2 challenge for every 12 mins.

Experiment [3] deals with Angiotensin II receptor (Rattus norvegicus) (UniProt P29089+P25095+P35351). In words: Intrinsic myotropic activity at angiotensin 2 receptor in Sprague-Dawley rat uterus relative to [Ile5]angiotensin 2. A digest of the protocol: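 Isolated uterus from diethylstilbestrol-primed female Sprague-Dawley rats (150-250 g), challenged every 12 min. Activity expressed relative to [Ile5]angiotensin II (MRC Research Standard A, 70/302). Mean ± SEM, with the number of experiments given.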

In experiment [1], `CC[C@H](C)[C@H](NC(=O)[C@H](Cc1ccc(O)cc1)NC(=O)[C@@H](NC(=O)[C@H](CCCNC(=N)N)NC(=O)CNC)C(C)C)C(=O)N[C@@H](Cc1cnc[nH]1)C(=O)N(C)CC(=O)N[C@@H](CC(C)C)C(=O)O` (H-[Sar]RVYIH[Sar]L-OH) registered an Activity of 0.21%. Besides, in experiment [2], the pA2 was determined as 7.4. In experiment [3], the Intrinsic activity is < 0.1%.
For `CC[C@H](C)[C@H](NC(=O)[C@H](Cc1ccc(O)cc1)NC(=O)[C@@H](NC(=O)[C@H](CCCNC(=N)N)NC(=O)CNC)C(C)C)C(=O)N[C@@H](Cc1cnc[nH]1)C(=O)N(C)CC(=O)N[C@H](C(=O)O)[C@@H](C)OC` (H-[Sar]RVYIH[Sar]T(Me)-OH) the same measures were 0.13%, 7.4 and < 0.1%.
For `CC[C@H](C)[C@H](NC(=O)[C@H](Cc1ccc(O)cc1)NC(=O)[C@@H](NC(=O)[C@H](CCCNC(=N)N)NC(=O)CNC)C(C)C)C(=O)N[C@@H](Cc1cnc[nH]1)C(=O)N(C)CC(=O)N[C@@H](CCSC)C(=O)O` (H-[Sar]RVYIH[Sar]M-OH) the same measures were 0.82%, 7.7 and < 0.1%.
For `CC[C@H](C)[C@H](NC(=O)[C@H](Cc1ccc(O)cc1)NC(=O)[C@@H](NC(=O)[C@H](CCCNC(=N)N)NC(=O)CNC)C(C)C)C(=O)N[C@@H](Cc1cnc[nH]1)C(=O)N(C)CC(=O)N[C@@H](C)C(=O)O` (H-[Sar]RVYIH[Sar]A-OH) the same measures were 0.06%, 7 and < 0.1%.
`CCC(C)C(NC(=O)CN(C)C(=O)[C@H](Cc1cnc[nH]1)NC(=O)[C@@H](NC(=O)[C@H](Cc1ccc(O)cc1)NC(=O)[C@@H](NC(=O)[C@H](CCCNC(=N)N)NC(=O)CNC)C(C)C)[C@@H](C)CC)C(=O)O` (mixture of isomers): the Activity in experiment [1] amounted to 12.5%. Moreover, in experiment [2], the pA2 is recorded as 8.4. Further, the Intrinsic activity in experiment [3] was 0.7%.
For `CC[C@H](C)[C@H](NC(=O)CN(C)C(=O)[C@H](Cc1cnc[nH]1)NC(=O)[C@@H](NC(=O)[C@H](Cc1ccc(O)cc1)NC(=O)[C@@H](NC(=O)[C@H](CCCNC(=N)N)NC(=O)CNC)C(C)C)[C@@H](C)CC)C(=O)O` the same measures were 0.7%, 8.1 and < 0.1%.
`CC[C@H](C)[C@H](NC(=O)[C@H](Cc1ccc(O)cc1)NC(=O)[C@@H](NC(=O)[C@H](CCCNC(=N)N)NC(=O)CNC)C(C)C)C(=O)N[C@@H](Cc1cnc[nH]1)C(=O)N(C)CC(=O)N[C@@H](Cc1ccccc1)C(=O)O` (H-[Sar]RVYIH[Sar]F-OH) returned an Activity in experiment [1] of 17%. The Intrinsic activity in experiment [3] turned out to be 22%.
For `CC[C@H](C)[C@H](NC(=O)[C@@H]1CCCN1C(=O)[C@H](Cc1c[nH]cn1)NC(=O)[C@@H](NC(=O)[C@H](Cc1ccc(O)cc1)NC(=O)[C@@H](NC(=O)[C@H](CCCN=C(N)N)NC(=O)CNC)C(C)C)[C@@H](C)CC)C(=O)O` the same measures were 1.1% and < 0.1%.
